Data on nine compounds can be found in ChEMBL document CHEMBL1139757, “Synthesis and evaluation of water-soluble docetaxel prodrugs-docetaxel esters of malic acid” (Bioorg Med Chem, 2007).

Series [1] can be described thus: Stability in PBS buffer at pH 7.4 after 48 hrs. In kind it is physicochemical.
For another series, the system named is MCF7. Kind of series: Cytotoxicity against human MCF7 cells by MTT assay. In kind it is functional, cell-based. The method, boiled down:
(§1)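 Cells exposed to compound for 48 h. MTT then added (final 0.5 mg/ml in RPMI-1640) for a further 4 h at 37 °C. Formazan dissolved in DMSO and absorbance read at 570 nm. IC50 for 50% inhibition of viability derived by dose–effect analysis. Three replicate wells per point, each experiment run in triplicate.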

A short description of series [2]: Solubility in water. In kind it is physicochemical. The method, boiled down:
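Compound suspended in water to 2 mg/mL, sonicated 15 min, then centrifuged at 13,000 rpm for 10 min. Supernatant quantified by reverse-phase HPLC with UV detection at 227 nm, taking extinction coefficients of prodrug and docetaxel as equal. Values are means of three experiments.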

Another series deals with A549. Kind of series: Cytotoxicity against human A549 cells by MTT assay. In kind it is functional, cell-based. The method, boiled down:
as §1

For the next series, the system named is K562. Kind of series: Cytotoxicity against human K562 cells by MTT assay. The series is classed as functional, cell-based. The method, boiled down: as §1
(In general: Tetrazolium dyes change colour on reduction, which living cells bring about.)

A further series is filed under the species Homo sapiens. Kind of series: Stability in human plasma.
A further series has as its system KB. Kind of series: Cytotoxicity against human KB cells by MTT assay. In kind it is functional, cell-based. The method, boiled down: as §1
The subject of a further series is H22. Nature of the series: Antitumor activity against mouse H22 cells xenografted ICR mouse assessed as tumor growth inhibition at 10 mg/kg, ip once daily after 7 days. In kind it is functional. Particulars: 168 h, route intraperitoneal. The method, boiled down: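 Male ICR mice implanted s.c. in the armpit with H22 hepatoma cells (5 × 10⁶ per animal). Dosing began 24 h after implantation: ip once daily for 7 consecutive days at 5, 10 or 20 mg/kg. Saline served as negative control (20 mice), 10 mice per treated group. Tumors excised and weighed at day 8. Inhibition = (C − T)/C × 100 from mean tumor weights.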

Values after ≈ are worked out from the molar mass of the structure shown. Bounds are passed on as bounds.

By half-life is commonly meant the time in which the quantity being followed falls by half. In general, IC50 refers to the concentration needed to halve the response being measured. The low end stands for greater potency, the high end for weaker potency. For orientation: solubility means the concentration that dissolves in the medium under given conditions. The low end stands for a poorly soluble substance, the high end for a readily soluble substance. Take `CC(=O)O[C@@]12CO[C@@H]1C[C@H](O)[C@@]1(C)C(=O)[C@H](O)C3=C(C)[C@@H](OC(=O)[C@H](OC(=O)CC(O)C(=O)O)[C@@H](NC(=O)OC(C)(C)C)c4ccccc4)C[C@@](O)([C@@H](OC(=O)c4ccccc4)[C@H]21)C3(C)C` (some centres undefined): the half-life in series [1] is > 48 h; in the series listed under Homo sapiens it was 4 h. Also, the IC50 is 39.2 µg/mL (≈ 42.4 µM) in the series with MCF7, > 50 µg/mL in the series on A549, 9.5 µg/mL (≈ 10.3 µM) in the series on K562 and 3.5 µg/mL (≈ 3.79 µM) in the series on KB. The compound also displayed a solubility in series [2] of 470 µg/mL (≈ 509 µM).

With `CC(=O)O[C@@]12CO[C@@H]1C[C@H](O)[C@@]1(C)C(=O)[C@H](O)C3=C(C)[C@@H](OC(=O)[C@H](OC(=O)C[C@@H](O)C(=O)O)[C@@H](NC(=O)OC(C)(C)C)c4ccccc4)C[C@@](O)([C@@H](OC(=O)c4ccccc4)[C@H]21)C3(C)C`, the half-life was > 48 h in series [1] and 4 h in the series listed under Homo sapiens. Further, the IC50 in the series with MCF7 was > 50 µg/mL; with A549 it was > 50 µg/mL; in the series on K562 it was 0.85 µg/mL (≈ 0.92 µM); with KB, > 50 µg/mL. The solubility in series [2] came to 470 µg/mL (≈ 509 µM).

Regarding `CC(=O)O[C@@]12CO[C@@H]1C[C@H](O)[C@@]1(C)C(=O)[C@H](O)C3=C(C)[C@@H](OC(=O)[C@H](OC(=O)C[C@@H](O)C(=O)[O-])[C@@H](NC(=O)OC(C)(C)C)c4ccccc4)C[C@@](O)([C@@H](OC(=O)c4ccccc4)[C@H]21)C3(C)C.[Na+]`, the half-life in series [1] is > 24 h; in the series listed under Homo sapiens, 3 h. Further, the half-maximal inhibitory concentration (IC50) is > 50 µg/mL in the series with MCF7, > 50 µg/mL in the series with A549, 18.8 µg/mL in the series on K562 and > 50 µg/mL in the series with KB. This compound came in with a solubility in series [2] of 620 µg/mL.

As to `CC(=O)O[C@@]12CO[C@@H]1C[C@H](O)[C@@]1(C)C(=O)[C@H](O)C3=C(C)[C@@H](OC(=O)[C@H](OC(=O)C[C@H](O)C(=O)O)[C@@H](NC(=O)OC(C)(C)C)c4ccccc4)C[C@@](O)([C@@H](OC(=O)c4ccccc4)[C@H]21)C3(C)C`, the half-life in series [1] was > 48 h; in the series filed under Homo sapiens, 4 h. For the same compound, the IC50 in the series on MCF7 is > 50 µg/mL; with A549 it was > 50 µg/mL; with K562, 3.9 µg/mL (≈ 4.22 µM); in the series with KB, > 50 µg/mL. The compound also gave a solubility in series [2] of 470 µg/mL (≈ 509 µM).

Consider `CC(=O)O[C@@]12CO[C@@H]1C[C@H](O)[C@@]1(C)C(=O)[C@H](O)C3=C(C)[C@@H](OC(=O)[C@H](OC(=O)C[C@H](O)C(=O)[O-])[C@@H](NC(=O)OC(C)(C)C)c4ccccc4)C[C@@](O)([C@@H](OC(=O)c4ccccc4)[C@H]21)C3(C)C.[Na+]`, for which the values for the half-life (in series [1]; in the series listed under Homo sapiens) were > 24 h and 3 h, respectively. Also, the concentration for half-maximal inhibition (IC50) in the series on MCF7 is > 50 µg/mL; with A549, > 50 µg/mL; in the series with K562, 38.1 µg/mL; in the series on KB, > 50 µg/mL. Moreover, the concentration in solution in series [2] (solubility) was 620 µg/mL.

`CC(=O)O[C@@]12CO[C@@H]1C[C@H](OC(=O)CC(O)C(=O)O)[C@@]1(C)C(=O)[C@H](O)C3=C(C)[C@@H](OC(=O)[C@H](O)[C@@H](NC(=O)OC(C)(C)C)c4ccccc4)C[C@@](O)([C@@H](OC(=O)c4ccccc4)[C@H]21)C3(C)C` (mixture of isomers): in series [1], the half-life was > 48 h. In addition, the IC50 with MCF7 is > 50 µg/mL; in the series with A549 it was > 50 µg/mL; with K562 it was 0.069 µg/mL; with KB, > 50 µg/mL. Moreover, the solubility in series [2] is 430 µg/mL.

With `CC(=O)O[C@@]12CO[C@@H]1C[C@H](O)[C@@]1(C)C(=O)[C@H](O)C3=C(C)[C@@H](OC(=O)[C@H](OC(=O)CC(O)C(=O)[O-])[C@@H](NC(=O)OC(C)(C)C)c4ccccc4)C[C@@](O)([C@@H](OC(=O)c4ccccc4)[C@H]21)C3(C)C.[Na+]` (mixture of isomers), the values for the half-life (in series [1]; in the series filed under Homo sapiens) were > 24 h and 3 h, respectively. The IC50 turned out to be 3.6 µg/mL in the series with MCF7, 3.5 µg/mL in the series with A549, 1.5 µg/mL in the series on K562 and 0.45 µg/mL in the series on KB. The solubility in series [2] was 620 µg/mL.

As for `CC(=O)O[C@@]12CO[C@@H]1C[C@H](OC(=O)CC(O)C(=O)O)[C@@]1(C)C(=O)[C@H](OC(=O)CC(O)C(=O)O)C3=C(C)[C@@H](OC(=O)[C@H](OC(=O)CC(O)C(=O)O)[C@@H](NC(=O)OC(C)(C)C)c4ccccc4)C[C@@](O)([C@@H](OC(=O)c4ccccc4)[C@H]21)C3(C)C` (mixture of isomers), the half-life in series [1] was > 48 h. Also, the concentration for half-maximal inhibition (IC50) is > 50 µg/mL in the series on MCF7, > 50 µg/mL in the series on A549, 17 µg/mL in the series with K562 and > 50 µg/mL in the series on KB. Besides, in series [2], the solubility came to 550 µg/mL.

As usually defined, the inhibition in vivo is the relative decrease from the control value, in per cent. Regarding `CC(=O)O[C@@]12CO[C@@H]1C[C@H](O)[C@@]1(C)C(=O)[C@H](O)C3=C(C)[C@@H](OC(=O)[C@H](O)[C@@H](NC(=O)OC(C)(C)C)c4ccccc4)C[C@@](O)([C@@H](OC(=O)c4ccccc4)[C@H]21)C3(C)C.O.O.O` [DOCETAXEL], the 50% inhibitory concentration (IC50) in the series on MCF7 was 3.3 µg/mL; with A549 it was 1.4 µg/mL; in the series on K562, 6.9 µg/mL; with KB it was 11.6 µg/mL. The inhibition in vivo at 10 mg/kg in the series on H22 was determined as 46.3%.
